High-throughput results (PubChem)
In the library only some 3.5% were active in any assay of this set; here they are far more common.
MrgX1 agonist: human MrgX1 receptor agonism, primary screen; B-score at 10 µM; Q96LB2; hit rate 0.44% among 310,000; AID 588627; MrgX1-HEK293 cells, Fluo-4 calcium fluorescence, agonist mode; active compounds read high;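 active = calcium response B-score plate-corrected fluorescence ratio at least 3 library SD, with starting fluorescence B-score inside 5 SD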
Target sequence (Q96LB2 whole entry, looked up): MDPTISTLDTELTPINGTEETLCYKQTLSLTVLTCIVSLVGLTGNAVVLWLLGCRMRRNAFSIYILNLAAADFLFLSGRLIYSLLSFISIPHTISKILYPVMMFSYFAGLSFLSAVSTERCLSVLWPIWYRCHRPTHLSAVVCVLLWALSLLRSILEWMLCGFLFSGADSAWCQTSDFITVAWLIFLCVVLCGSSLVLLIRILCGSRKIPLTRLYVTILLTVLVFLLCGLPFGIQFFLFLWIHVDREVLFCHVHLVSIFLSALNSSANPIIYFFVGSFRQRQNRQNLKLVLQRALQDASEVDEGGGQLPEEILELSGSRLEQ
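System – MrgX1-expressing HEK293 cells · Incubation – cells plated overnight, dye loaded 0.5 h 37 °C, 0.5 h room temperature · Technique – kinetic Fluo-4 NW fluorescence of intracellular calcium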
MrgX1 PAM: human MrgX1 positive allosteric modulation, primary screen | Q96LB2 | MrgX1-HEK293, Fluo-4 calcium flux, FDSS; active compounds read high | B-score at 10 µM | hit rate 0.63% among 310,000 | AID 588675;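 active = plate-corrected calcium response at least 3 library SD above typical, normal starting fluorescence, not activating the receptor alone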;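 also: compound read alongside a low EC10 to EC30 dose of BAM8-22 agonist; peak minus trough fluorescence over baseline measured at the second addition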
RGS4 pot: potentiators or activators of RGS4; hit rate 0.92% among 310,000; AID 463111; B-score at 10 µM; HEK293 M3R/inducible RGS4, carbachol calcium flux Fluo4; active compounds read low;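 active = B-score of the integrated calcium signal more than 4 SD below the library mean, with starting fluorescence not abnormally high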;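 also: negative B-score means reduced calcium response which marks RGS4 activation or potentiation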
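System: HEK293 FlpIn-TREx cells, stable M3R, doxycycline-inducible RGS4. Timing: overnight RGS4 induction, 30 min dye load 37 °C, 20 min compound RT. Also added: carbachol, ECmax concentration. Measured by: Fluo4 fluorescence kinetic imaging of calcium. Evaluation: integrated calcium ratio converted to B score.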
RGS4 inh: inhibitors of human RGS4; HEK293 M3R/RGS4 inducible, Fluo-4 calcium flux; active compounds read high; triggered by carbachol at its EC20; P49798; hit rate 0.45% among 310,000; B-score at 10 µM;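 active = B-score, a plate-corrected calcium signal, over three deviations above library mean, with baseline fluorescence within five deviations of library mean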;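 also: RGS4 expression induced by doxycycline in cells with stable M3 receptor; B-score is computed from the integrated fluorescence ratio over baseline after carbachol; higher B-score means a larger calcium signal and so more RGS4 inhibition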
Target sequence (P49798 whole entry, looked up): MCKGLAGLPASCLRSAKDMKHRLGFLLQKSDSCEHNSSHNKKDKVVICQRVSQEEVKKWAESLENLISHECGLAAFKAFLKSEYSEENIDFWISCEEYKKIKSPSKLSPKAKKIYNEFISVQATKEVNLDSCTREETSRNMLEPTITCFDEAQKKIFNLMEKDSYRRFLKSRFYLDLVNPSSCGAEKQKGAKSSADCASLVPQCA
MrgX1 antagonist: antagonists of human MrgX1 receptor; AID 588676; MRGX1-HEK293 calcium flux, Fluo-4, BAM8-22 antagonism; active compounds read low; Q96LB2; hit rate 1.3% among 310,000; B-score at 10 µM;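 active = calcium-response B-score plate-corrected more than 3 library SD below zero, starting fluorescence within 5 deviations, no agonist response on first addition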;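 also: peak minus trough fluorescence over baseline after final BAM8-22 challenge near maximal dose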
RGS4 inh valid: RGS4 inhibitor validation; shares compounds with RGS4 inh; calcium response, % at 10 µM; HEK293 M3R/RGS4, carbachol calcium Fluo-4 fluorescence; carbachol added at its EC20; 0 = buffer wells, 100 = carbachol control; hit rate 65% among 1,700;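 active = duplicate-averaged calcium response above the buffer-only control mean plus 5 SD of those controls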;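 also: integrated fluorescence ratio F max minus min over baseline F0; higher response in RGS4-induced cells means RGS4 inhibition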
RGS4 uninduced: non-induced cell nonspecific activity of RGS4 inhibitors; shares compounds with RGS4 inh; HEK293 M3R non-induced, carbachol calcium Fluo-4; submaximal (EC20) carbachol stimulus; buffer wells 0%, carbachol control wells 100%; activity (percent), % at 10 µM; hit rate 20% among 1,900; AID 493000; call rule not given here;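 also: RGS4 induction absent so cells express M3R without RGS4; higher means more calcium signal and flags a non-specific hit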
M3R basal Ca ctr: second RGS4 inhibitor counter-screen in uninduced cells lacking carbachol. shares compounds with RGS4 inh. HEK293 M3R/RGS4 non-induced, Fluo-4 calcium, no carbachol; normalised: buffer wells 0%, carbachol wells 100%. AID 493001. calcium response (agonist-mode artifact), % at 10 µM. hit rate 22% among 1,900;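 active = duplicate-averaged calcium rise in uninduced cells above buffer wells' mean plus 5 SD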
* marks the source's active call; other numbers are inactive results; i = inactive; . = not tested or not shown.

SMILES	MrgX1 agonist	MrgX1 PAM	RGS4 pot	RGS4 inh	MrgX1 antagonist	RGS4 inh valid	RGS4 uninduced	M3R basal Ca ctr
Cc1ccc(N(CC(=O)N=Nc2c(O)[nH]c3ccccc23)S(C)(=O)=O)c(C)c1	i	i	i	i	i	i	i	i
CCOC(=O)c1c(C)[nH]c(C)c1C(=O)CSc1nc2ccccc2c(=O)n1-c1ccccc1C	i	i	i	i	i	.	.	.
CCCOc1ccc(NC(=O)c2c(-c3ccccc3)noc2C)cc1	i	i	i	i	i	.	.	.
O=C1/C(=C/c2ccc([N+](=O)[O-])cc2)C=C(c2ccccc2)N1c1ccccc1	i	i	i	i	i	i	i	i
c1cnc2c(C3NCCc4c3[nH]c3ccccc43)cccc2c1 (stereo unspecified)	i	i	i	i	i	.	.	.
COCCCNC(=O)c1cn(Cc2c(F)cccc2Cl)nn1	i	i	i	5.1*	i	i	i	i
CC(C)Oc1ccc(C(=O)/C=C2/C(=O)Nc3ccccc32)cc1	i	i	i	5.1*	i	10%*	72%*	i
CCCCCC1CC(=O)C=C(C)C1C(=O)OC (stereo unspecified)	i	i	i	i	i	.	.	.
CCN(CC1CCCN(CCc2cccc(F)c2)C1)C(=O)c1cc(C)oc1C (stereo unspecified)	i	i	i	i	i	.	.	.
COC(=O)C(C)Sc1nc2c(c(=O)[nH]c(=O)n2C)n1CCC(C)C (stereo unspecified)	i	i	i	5.7*	i	26%*	56%*	i
CCOC(=O)C1CCN(Cc2cc(=O)oc3cc(C)ccc23)CC1	i	i	i	5.5*	i	i	i	i
COc1ccccc1C1c2ccc3ccccc3c2Oc2ncn(CCCO)c(=N)c21 (stereo unspecified)	i	i	i	i	i	.	.	.
CC(=O)C1=C(C)OC(N)=C(C#N)C1c1cc2cccc(C)c2nc1Cl (stereo unspecified)	i	i	i	6.8*	i	22%*	34%*	i
Cc1cc(C)nc(Sc2nc(Cl)nc(N(c3ccccc3)c3ccccc3)n2)n1	i	i	i	i	i	.	.	.
COC(=O)c1cc(C)nc2c1C(=O)C(=O)C=C2N1CCOCC1	i	i	i	21*	i	34%*	i	i
CC(C)(C)c1nn(-c2ccccc2)c2nc(Cl)c(C=O)cc12	i	i	i	5*	i	13%*	30%*	i
Cc1ccc(-c2nn(-c3ccccc3)cc2/C=N/n2c(-c3ccncc3)n[nH]c2=S)cc1	i	i	i	i	i	i	i	i
Cc1cc(Cl)ccc1N(CC(=O)N=Nc1c(O)[nH]c2ccccc12)S(C)(=O)=O	i	i	i	4.9*	i	5.5%*	i	i
CCOC(=O)c1c(NC(=O)CC2SC(N)=NC2=O)sc2c1CCC(C)C2 (stereo unspecified)	i	i	i	i	i	.	.	.
CCOP(=O)(OCC)/C(C#N)=C/c1ccc([N+](=O)[O-])cc1	i	i	i	7.4*	i	14%*	i	i
CC1=NN(c2ccc(F)cc2)C(=O)C1C(c1cccc(O)c1)c1c(C)[nH]n(-c2ccc(F)cc2)c1=O (stereo unspecified)	i	i	i	9.7*	i	13%*	i	i
CCCOc1ccc(C(=O)N2CCN(Cc3ccc4c(c3)OCO4)CC2)cc1	i	i	i	i	i	.	.	.
CCC(C)[C@H](NC(=O)Nc1cccc(Br)c1)C(=O)OC (stereo partly specified)	i	i	i	i	i	.	.	.
CCN(CC)c1ccc(/C=N/N2CCOCC2)c(O)c1	i	i	i	i	i	.	.	.
S=c1[nH]nc(-c2ccncc2)n1/N=C/C(Cl)=C\c1ccccc1	i	i	i	9.8*	i	20%*	44%*	i
SMILES	MrgX1 agonist	MrgX1 PAM	RGS4 pot	RGS4 inh	MrgX1 antagonist	RGS4 inh valid	RGS4 uninduced	M3R basal Ca ctr
COc1ccc(C2=NN(CN3C(=O)C(=O)c4ccccc43)C(c3ccc(OC)cc3)C2)cc1 (stereo unspecified)	i	i	i	i	i	.	35%*	i
CC(=O)/C=C/c1ccc2ccccc2n1	i	i	i	25*	i	50%*	i	i
CCC1CCCCN1CCCn1c(=S)[nH]c2ccccc2c1=O (stereo unspecified)	i	i	i	6.9*	i	19%*	i	i
CCOC(=O)CC(=O)CSc1nc(CC)c(C)cc1C#N	i	i	i	i	i	.	.	.
CC(C)Sc1cc(N2CCOCC2)nc(-c2ccccc2)n1	i	i	i	i	i	i	30%*	10%*
Cc1ccc2c(c1)c1c(n2CC(O)Cn2c(C)nc3ccccc32)/C(=N\O)CCC1 (stereo unspecified)	i	i	i	15*	i	42%*	i	i
NC(=Nc1ccccc1)NC(=O)c1nc(Cl)c(N)nc1N	i	i	i	i	i	.	.	.
COC(=O)C1=CN(c2cccc(Cl)c2)C=C(C(=O)OC)C1c1cccc(OC)c1	i	i	i	i	i	.	.	.
O=C1Nc2ccccc2/C1=C/C(=O)c1cccs1	i	i	i	7.1*	i	14%*	i	i
Cc1ccccc1N/N=C/c1sc(=O)n(Cc2cccc(C(=O)O)c2)c1Cl	i	i	i	i	i	.	.	.
COc1ccc(/C=C\C(=O)c2c(O)ccc3c(C)cc(=O)oc23)cc1	i	i	i	i	i	.	i	i
CCC1=C(OC(=O)N(CC)CC)N2C(=O)OC(=NCCOC)[C@]2(Cc2ccccc2)[C@H]2C1=CC[C@H]1C(=O)NC(=O)[C@H]12	i	i	i	i	i	.	.	.
